Results gathered from unrelated publications.
Compare with care: the assays were run in different laboratories.
Cell line: NCI-H322M
Observed: cell growth or viability

| Compound | method | time | measurement | value |
| --- | --- | --- | --- | --- |
| O=C1NC(=NCc2cccs2)S/C1=C\c1ccc2ncccc2c1 | – | – | IC50 | > 10 µM |
| COc1cccc(Oc2ccccc2NC(=O)CNC(=O)c2cccc3ccccc23)c1 | SRB | 48 h | GI50 | 1.29 µM |
| O=C1NCCc2[nH]c(-c3ccncc3)cc21 | – | – | IC50 | > 10 µM |
| COc1ccc(C(=O)/C=C/c2cc3c(cc2Br)OCO3)cc1S(N)(=O)=O | SRB | 48 h | GI50 | 3.8 µM |
| Cc1cc(C)n(C(=S)[S][Au][PH](CCCCCC[PH]([Au][S]C(=S)n2nc(C)cc2C)(c2ccccc2)c2ccccc2)(c2ccccc2)c2ccccc2)n1 | SRB | – | GI50 | 0.423 µM |
| COc1ccc(-c2ccc(-c3ccc(C(=N)N)nc3)s2)cc1 | SRB | – | GI50 | 1.59 µM |
| CCc1n(Cc2ccc3ccccc3n2)cc[n+]1Cc1ccc2ccccc2n1 | SRB | – | TGI | 41.9 µM |
| COc1cc(-c2ccc(-c3ccc(C(=N)N)nc3)s2)cc(OC)c1OC | SRB | – | GI50 | 3.23 µM |
| c1ccc2cc(Cn3cc[n+](Cc4ccc5ccccc5c4)c3)ccc2c1 | SRB | – | TGI | 21.3 µM |
| COc1ccc(C(=O)/C=C/c2cccnc2)cc1S(N)(=O)=O | SRB | 48 h | GI50 | 12.3 µM |
| CCc1n(Cc2ccc3ccccc3n2)cc[n+]1Cc1ccc2ccccc2c1 | SRB | – | TGI | 13.8 µM |
| S=C([S][Au-][P+](CCCCCC[P+]([Au-][S]C(=S)n1cccn1)(c1ccccc1)c1ccccc1)(c1ccccc1)c1ccccc1)n1cccn1 | SRB | – | GI50 | 0.417 µM |
